# Measurements from different studies.
# Action: inhibitor
# rep main protease: Replicase polyprotein 1ab, main protease (rep, Severe acute respiratory syndrome coronavirus 2, UniProt P0DTD1)
# rep methyltransferase: Replicase polyprotein 1ab, methyltransferase (rep, Severe acute respiratory syndrome coronavirus 2, UniProt P0DTD1)
# rep papain-like protease: Replicase polyprotein 1ab, papain-like protease (rep, Severe acute respiratory syndrome coronavirus 2, UniProt P0DTD1)
Compound,target,effect on,technique,pH,setting,IC50 [µM]
Nc1ccc(C(=O)N2CC3(CCC3)C[C@H]2CNC(=O)c2cncc3ccccc23)cc1O,rep main protease,enzyme activity,,,,29.6
CC(C)c1cccc(NC(=O)C2CC(=O)Nc3ccccc32)c1 (stereo not drawn),rep main protease,enzyme activity,,,,3.72
CCN(CC)S(=O)(=O)c1cccc(-n2sc3ccccc3c2=O)c1,rep main protease,enzyme activity,,,,> 20
COc1cc(Br)cc(C=NN2C(=O)c3ccccc3NC2c2cc(Br)cc(OC)c2O)c1O (stereo not drawn),rep main protease,enzyme activity in cells,,,,> 40
CCOC(=O)c1c(NC(=O)c2ccc3c(c2)CC(c2ccccc2)OC3=O)sc(C)c1C (stereo not drawn),rep methyltransferase,enzyme activity,,,,47.9
Cc1nn(-c2ccc(Cl)cc2)c2c1C(c1ccc(Cl)c(Cl)c1)C(C#N)=C(N)O2 (stereo not drawn),rep main protease,enzyme activity,,,,100
Clc1ccc(C(Cn2ccnc2)OCc2csc3c(Cl)cccc23)c(Cl)c1 (stereo not drawn),rep main protease,enzyme activity in cells,,,,7.45
COc1ccc2nc(NC(=O)CSc3nc4ccccc4c4nnnn34)sc2c1,rep methyltransferase,enzyme activity,,,,44.8
O=C(Cn1nnc2ccccc21)Nc1ccccc1N1CCc2sccc2C1,rep main protease,enzyme activity,FRET,,,> 100
CC(C)=CCOc1ccc(/C=C/C(=O)c2ccc(OCC=C(C)C)cc2OCC(=O)O)cc1,rep methyltransferase,enzyme activity,,,,37.6
COc1cc(C[C@@H](C)[C@@H](C)Cc2cc(O)c(OC)c(OC)c2)cc(O)c1OC,rep papain-like protease,enzyme activity,FRET,,,5.23
COCCn1c2c([n+](Cc3cnccn3)c1C)C(=O)c1ccccc1C2=O,rep papain-like protease,enzyme activity,FRET,pH 7.5,,20.2
Cc1c(O)cccc1C(=O)N[C@@H](CSc1ccccc1)[C@H](O)CN1C[C@H]2CCCC[C@H]2C[C@H]1C(=O)NC(C)(C)C,rep main protease,enzyme activity in cells,,,,> 10
O=C(Oc1cncc(Cl)c1)c1cc2c(Cl)cc(Cl)cc2[nH]1,rep main protease,enzyme activity,,,,0.0233
CN1CCN(C(=O)c2ccc(-c3ccc4c(C=O)c(O)ccc4c3)s2)CC1,rep main protease,enzyme activity,,,,1.3
c1ccc([Se][Se]c2ccccc2)cc1,rep main protease,enzyme activity,FRET,,,1.33
CC(C)C[C@H](NC(=O)[C@@H](NC(=O)OCc1ccccc1)C(C)(C)C)C(=O)N(C)N(C#N)CCC(N)=O,rep main protease,enzyme activity,,,,0.775
Cc1coc2c1C(=O)C(=O)c1c-2ccc2c1CCCC2(C)C,rep papain-like protease,enzyme activity,FRET,pH 7.5,,15.3
CC(=O)N[C@@H](CS)C(=O)O,rep papain-like protease,enzyme activity,,,,> 150
N#Cc1c(N)[nH]c2cc(/C=C/c3cccc(F)c3)ccc12,rep papain-like protease,enzyme activity,fluorescence,,,> 100
c1ccc(-c2nc(N3CCOCC3)[s+]n2-c2ccccc2)cc1,rep main protease,enzyme activity,,,,0.328
O=C1c2ccccc2NC(c2cc(Cl)ccc2O)N1N=Cc1cc(Cl)ccc1O (stereo not drawn),rep main protease,enzyme activity in cells,,,,10
Oc1ccc(O)cc1,rep methyltransferase,enzyme activity,,,,12.2
Cc1c[nH]c2ncc(C(=O)N[C@H]3[C@H](CNc4cc(=O)n5ccccc5n4)CCC34CCC4)cc12,rep main protease,enzyme activity,,,,32.7
CCc1ccc(/C=C/C(=O)Nc2ccc(C(C)=O)cc2)o1,rep main protease,enzyme activity,,,,5
Cc1cccc(C)c1OCC(=O)N[C@@H](Cc1ccccc1)[C@@H](O)C[C@H](Cc1ccccc1)NC(=O)[C@H](C(C)C)N1CCCNC1=O,rep main protease,enzyme activity,luciferase,,,> 240
CCOc1cc(C(Nc2cc(C)ccn2)c2ccc3cccnc3c2O)ccc1OC (stereo not drawn),rep main protease,enzyme activity,,,,0.27
CCCCCCCCOc1ccccc1C(=O)Nc1ccc(C(=O)OCC[N+](C)(CC)CC)cc1,rep methyltransferase,enzyme activity,,,,39.3
CC[N+](C)(CC)CCC[n+]1c(-c2ccccc2)c2cc(N)ccc2c2ccc(N)cc21,rep main protease,enzyme activity,,,,> 20
COC(=O)N[C@H](C(=O)N[C@@H](Cc1ccccc1)[C@@H](O)CN(Cc1ccc(-c2ccccn2)cc1)NC(=O)[C@@H](NC(=O)OC)C(C)(C)C)C(C)(C)C,rep main protease,enzyme activity,luciferase,,,> 240
O=c1[nH]nc(Sc2ncc([N+](=O)[O-])s2)n1-c1ccc2c(c1)OCCO2,rep main protease,enzyme activity,,,,0.3
CN(C)[C@@H]1C(O)=C(C(N)=O)C(=O)[C@@]2(O)C(O)=C3C(=O)c4c(O)cccc4[C@@](C)(O)[C@H]3[C@H](O)[C@@H]12,rep main protease,enzyme activity,luciferase,,,> 240
NC(Cc1cc(O)c(O)cc1O)C(=O)O (racemic),rep main protease,enzyme activity,,,,> 20
CC1(C)CC(=O)c2c(oc3c(Cl)cc(NS(=O)(=O)c4ccc5ccccc5c4)cc23)C1,rep methyltransferase,enzyme activity,,,,87
CCCCCC/C=C\CCCCCCCCCc1cc(O)cc(O)c1,rep main protease,enzyme activity,,,with preincubation,> 100
O=C1c2ccccc2NC(c2cc([N+](=O)[O-])ccc2O)N1N=Cc1cc([N+](=O)[O-])ccc1O (stereo not drawn),rep main protease,enzyme activity in cells,,,,> 40
CC(C)c1nc(CN(C)C(=O)N[C@@H](CCN2CCOCC2)C(=O)N[C@H](CC[C@H](Cc2ccccc2)NC(=O)OCc2cncs2)Cc2ccccc2)cs1,rep main protease,enzyme activity,luciferase,,,> 240
CCOc1ccc(Nc2nc(-c3c(C)nc4ccccn34)cs2)cc1,rep main protease,enzyme activity,,,,5.05
CCOc1nc2cccc(C(=O)OC(C)OC(=O)OC3CCCCC3)c2n1Cc1ccc(-c2ccccc2-c2nn[nH]n2)cc1 (stereo not drawn),rep methyltransferase,enzyme activity,,,,30
Cc1cccc2c3c(ccc12)C1=C(C(=O)C3=O)[C@@H](C)CO1,rep papain-like protease,enzyme activity,FRET,pH 7.5,,33
O=c1oc2c(O)c(O)cc3c(=O)oc4c(O)c(O)cc1c4c23,rep methyltransferase,enzyme activity,,,,22.9
COC(=O)C1=C(C)NC(C)=C(C(=O)OCCN2CCN(C(c3ccccc3)c3ccccc3)CC2)C1c1cccc([N+](=O)[O-])c1 (stereo not drawn),rep main protease,enzyme activity,luciferase,,,> 240
COc1cc(C[C@@H](C)[C@@H](C)Cc2ccc(O)c(OC)c2)ccc1O,rep main protease,enzyme activity,FRET,,,4.12
CCOc1nc2cccc(C(=O)O)c2n1Cc1ccc(-c2ccccc2-c2nnn[nH]2)cc1,rep main protease,enzyme activity,,,,> 240
O=C(NC[C@@H]1c2ccccc2CCN1C(=O)/C=C/c1cn[nH]c1)c1cncc2ccc(F)cc12,rep main protease,enzyme activity,,,,18.7
